Laboratory results taken from ChEMBL document CHEMBL5653631, “A Potent and Selective ULK1 Inhibitor Suppresses Autophagy and Sensitizes Cancer Cells to Nutrient Stress” (iScience, 2018).

Tests used:
[1] = biological target: Serine/threonine-protein kinase MARK1 (Homo sapiens) (UniProt Q9P0L2); assay: Inhibition of human recombinant MARK1 at 500 nM related to control ULK1
[2] = biological target: Cyclin-dependent kinase 2 (Homo sapiens) (UniProt P24941); assay: Inhibition of human recombinant CDK2 at 15 nM related to control ULK1
[3] = biological target: T1, Ephrin type-A receptor 8 (Homo sapiens) (UniProt P29322); assay: Inhibition of human recombinant EphA8 at 15 nM related to control ULK1
T1 sequence (whole entry): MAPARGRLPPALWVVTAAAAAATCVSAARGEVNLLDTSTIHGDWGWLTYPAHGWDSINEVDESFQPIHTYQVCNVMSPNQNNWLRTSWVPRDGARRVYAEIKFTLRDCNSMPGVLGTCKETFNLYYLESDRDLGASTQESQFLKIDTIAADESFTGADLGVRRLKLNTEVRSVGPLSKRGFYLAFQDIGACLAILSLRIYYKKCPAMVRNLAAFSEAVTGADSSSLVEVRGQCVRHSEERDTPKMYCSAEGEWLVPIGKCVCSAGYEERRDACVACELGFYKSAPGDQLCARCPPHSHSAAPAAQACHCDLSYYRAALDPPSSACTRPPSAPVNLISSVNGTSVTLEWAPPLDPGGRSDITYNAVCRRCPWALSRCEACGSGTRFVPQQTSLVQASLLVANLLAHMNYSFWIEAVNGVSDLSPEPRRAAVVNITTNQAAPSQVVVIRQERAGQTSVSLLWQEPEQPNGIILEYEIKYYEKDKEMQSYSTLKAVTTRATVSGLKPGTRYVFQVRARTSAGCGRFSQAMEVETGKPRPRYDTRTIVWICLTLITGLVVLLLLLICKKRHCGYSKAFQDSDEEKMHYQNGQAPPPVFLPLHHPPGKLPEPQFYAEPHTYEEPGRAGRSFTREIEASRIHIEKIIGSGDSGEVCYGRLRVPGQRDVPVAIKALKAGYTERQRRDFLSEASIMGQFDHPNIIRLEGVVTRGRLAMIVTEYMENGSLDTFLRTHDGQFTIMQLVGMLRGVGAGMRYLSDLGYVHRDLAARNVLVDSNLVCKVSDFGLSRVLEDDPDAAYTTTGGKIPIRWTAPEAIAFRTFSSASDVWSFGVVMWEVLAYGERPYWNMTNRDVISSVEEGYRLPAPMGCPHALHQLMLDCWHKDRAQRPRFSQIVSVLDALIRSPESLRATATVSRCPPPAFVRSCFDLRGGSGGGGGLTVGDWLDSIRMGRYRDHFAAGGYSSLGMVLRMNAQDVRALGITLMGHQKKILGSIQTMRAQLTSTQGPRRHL

[4] = biological target: Homeodomain-interacting protein kinase 1 (Homo sapiens) (UniProt Q86Z02); assay: Inhibition of human recombinant HIPK1 at 15 nM in presence of ATP by radiometric assay relative to control
[5] = biological target: cAMP-dependent protein kinase catalytic subunit alpha (Homo sapiens) (UniProt P17612); assay: Inhibition of human recombinant PKACalpha at 15 nM related to control ULK1
[6] = biological target: T2, Inhibitor of nuclear factor kappa-B kinase subunit beta (Homo sapiens) (UniProt O14920); assay: Inhibition of human recombinant IKKb at 40 nM in presence of ATP by radiometric assay relative to control
T2 sequence (whole entry): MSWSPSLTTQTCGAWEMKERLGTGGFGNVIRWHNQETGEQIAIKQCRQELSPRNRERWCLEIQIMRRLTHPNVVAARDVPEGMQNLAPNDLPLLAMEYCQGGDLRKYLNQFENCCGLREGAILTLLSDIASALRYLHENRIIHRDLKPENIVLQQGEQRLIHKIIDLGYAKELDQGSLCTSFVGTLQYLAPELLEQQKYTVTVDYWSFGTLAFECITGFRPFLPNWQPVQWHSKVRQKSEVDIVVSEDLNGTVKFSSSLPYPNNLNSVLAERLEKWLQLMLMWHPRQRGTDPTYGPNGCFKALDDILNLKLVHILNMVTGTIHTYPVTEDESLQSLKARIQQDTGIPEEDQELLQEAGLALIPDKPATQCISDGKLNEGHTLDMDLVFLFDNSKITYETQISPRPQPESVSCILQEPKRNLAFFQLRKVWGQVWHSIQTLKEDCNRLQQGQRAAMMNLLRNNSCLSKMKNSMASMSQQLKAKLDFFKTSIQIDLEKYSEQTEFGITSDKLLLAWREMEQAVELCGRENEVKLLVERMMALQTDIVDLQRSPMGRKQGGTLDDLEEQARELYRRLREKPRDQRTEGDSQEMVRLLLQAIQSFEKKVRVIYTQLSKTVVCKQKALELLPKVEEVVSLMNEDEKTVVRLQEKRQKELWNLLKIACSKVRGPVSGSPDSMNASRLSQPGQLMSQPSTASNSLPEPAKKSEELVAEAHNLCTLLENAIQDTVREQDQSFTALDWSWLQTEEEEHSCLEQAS

[7] = biological target: T3, G protein-coupled receptor kinase 3 (Homo sapiens) (UniProt P35626); assay: Inhibition of human recombinant BARK2 at 40 nM in presence of ATP by radiometric assay relative to control
T3 sequence (whole entry): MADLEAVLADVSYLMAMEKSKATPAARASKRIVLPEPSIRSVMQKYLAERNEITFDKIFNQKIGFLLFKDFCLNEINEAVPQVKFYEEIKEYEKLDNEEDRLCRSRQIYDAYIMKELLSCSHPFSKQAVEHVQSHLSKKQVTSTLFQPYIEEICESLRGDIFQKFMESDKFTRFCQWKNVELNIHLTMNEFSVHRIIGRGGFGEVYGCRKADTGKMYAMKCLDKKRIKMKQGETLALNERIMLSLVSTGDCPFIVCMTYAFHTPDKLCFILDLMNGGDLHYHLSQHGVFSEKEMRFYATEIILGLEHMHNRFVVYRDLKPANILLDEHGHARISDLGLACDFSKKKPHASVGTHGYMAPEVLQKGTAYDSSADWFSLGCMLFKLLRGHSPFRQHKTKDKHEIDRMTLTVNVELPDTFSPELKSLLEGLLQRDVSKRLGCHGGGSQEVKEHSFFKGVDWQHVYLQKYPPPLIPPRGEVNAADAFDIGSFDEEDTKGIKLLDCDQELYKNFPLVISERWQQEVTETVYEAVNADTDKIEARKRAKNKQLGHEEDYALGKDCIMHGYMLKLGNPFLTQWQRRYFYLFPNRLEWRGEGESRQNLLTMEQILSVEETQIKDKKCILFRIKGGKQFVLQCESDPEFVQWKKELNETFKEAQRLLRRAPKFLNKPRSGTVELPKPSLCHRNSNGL
Outline: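 Part of a radiometric in vitro activity panel of 327 recombinant human kinases. Each kinase was tested in duplicate at one inhibitor concentration. Activity remaining was expressed as a percentage of the vehicle control, and percent inhibition was taken as 100 minus that value.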

[8] = biological target: Vascular endothelial growth factor receptor 2 (Homo sapiens) (UniProt P35968); assay: Inhibition of human recombinant KDR at 40 nM in presence of ATP by radiometric assay relative to control
Vascular endothelial growth factor receptor 2 (Homo sapiens), sequence (P35968 whole entry): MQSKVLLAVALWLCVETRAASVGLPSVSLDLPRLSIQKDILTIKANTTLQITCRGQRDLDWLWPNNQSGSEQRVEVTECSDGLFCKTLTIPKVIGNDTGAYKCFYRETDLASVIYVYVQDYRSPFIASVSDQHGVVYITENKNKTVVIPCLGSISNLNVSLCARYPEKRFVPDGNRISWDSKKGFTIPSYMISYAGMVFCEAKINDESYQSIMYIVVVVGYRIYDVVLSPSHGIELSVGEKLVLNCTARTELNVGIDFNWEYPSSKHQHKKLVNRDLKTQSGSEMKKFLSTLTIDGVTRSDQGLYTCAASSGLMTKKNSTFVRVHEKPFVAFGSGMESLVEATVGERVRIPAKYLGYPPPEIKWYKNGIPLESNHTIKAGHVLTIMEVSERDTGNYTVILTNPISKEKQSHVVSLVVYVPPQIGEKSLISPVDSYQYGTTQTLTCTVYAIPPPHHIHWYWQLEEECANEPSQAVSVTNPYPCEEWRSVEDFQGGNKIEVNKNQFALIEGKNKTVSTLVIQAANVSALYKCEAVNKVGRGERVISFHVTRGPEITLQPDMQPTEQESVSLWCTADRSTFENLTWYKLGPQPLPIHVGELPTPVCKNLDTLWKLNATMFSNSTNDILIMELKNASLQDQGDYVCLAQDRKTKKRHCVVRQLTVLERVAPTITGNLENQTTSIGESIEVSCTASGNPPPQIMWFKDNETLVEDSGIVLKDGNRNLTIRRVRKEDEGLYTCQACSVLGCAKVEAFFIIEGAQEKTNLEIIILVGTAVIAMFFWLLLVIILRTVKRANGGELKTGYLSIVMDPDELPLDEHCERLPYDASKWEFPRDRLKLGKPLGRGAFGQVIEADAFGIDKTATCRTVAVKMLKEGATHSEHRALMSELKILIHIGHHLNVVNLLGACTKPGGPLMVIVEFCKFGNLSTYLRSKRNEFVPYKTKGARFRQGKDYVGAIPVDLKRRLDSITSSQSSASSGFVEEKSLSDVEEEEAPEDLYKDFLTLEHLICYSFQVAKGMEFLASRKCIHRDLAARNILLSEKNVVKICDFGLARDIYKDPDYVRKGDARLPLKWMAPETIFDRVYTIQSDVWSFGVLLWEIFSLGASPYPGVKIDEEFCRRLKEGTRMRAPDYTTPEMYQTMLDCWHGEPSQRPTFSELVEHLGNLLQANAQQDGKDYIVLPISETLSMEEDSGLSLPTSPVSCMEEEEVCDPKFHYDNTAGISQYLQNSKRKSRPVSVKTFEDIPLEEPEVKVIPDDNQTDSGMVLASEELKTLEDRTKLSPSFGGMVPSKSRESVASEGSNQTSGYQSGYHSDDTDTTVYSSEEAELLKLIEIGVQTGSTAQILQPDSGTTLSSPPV

Serine/threonine-protein kinase MARK1 (Homo sapiens), sequence (Q9P0L2 whole entry, looked up): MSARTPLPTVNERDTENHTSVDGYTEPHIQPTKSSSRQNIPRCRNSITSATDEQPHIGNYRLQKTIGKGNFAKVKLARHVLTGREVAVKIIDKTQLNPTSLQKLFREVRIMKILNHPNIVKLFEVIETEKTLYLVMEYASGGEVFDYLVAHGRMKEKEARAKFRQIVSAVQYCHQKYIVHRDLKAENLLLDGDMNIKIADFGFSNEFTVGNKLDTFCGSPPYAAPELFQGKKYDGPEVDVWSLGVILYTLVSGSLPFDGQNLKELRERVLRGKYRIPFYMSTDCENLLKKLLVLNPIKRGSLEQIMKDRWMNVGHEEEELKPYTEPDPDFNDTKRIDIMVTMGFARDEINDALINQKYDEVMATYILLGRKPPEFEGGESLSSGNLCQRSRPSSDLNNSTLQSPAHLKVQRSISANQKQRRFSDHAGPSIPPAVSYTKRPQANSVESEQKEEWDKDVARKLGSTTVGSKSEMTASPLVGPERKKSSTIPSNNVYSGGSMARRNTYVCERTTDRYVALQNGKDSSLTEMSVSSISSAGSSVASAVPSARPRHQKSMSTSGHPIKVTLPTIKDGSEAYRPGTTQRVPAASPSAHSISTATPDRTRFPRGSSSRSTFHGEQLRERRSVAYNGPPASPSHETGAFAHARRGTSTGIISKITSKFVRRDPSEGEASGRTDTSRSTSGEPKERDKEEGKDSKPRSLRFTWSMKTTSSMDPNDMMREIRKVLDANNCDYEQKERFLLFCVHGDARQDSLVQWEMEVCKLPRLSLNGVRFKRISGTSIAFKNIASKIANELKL
Homeodomain-interacting protein kinase 1 (Homo sapiens), sequence (Q86Z02 whole entry, looked up): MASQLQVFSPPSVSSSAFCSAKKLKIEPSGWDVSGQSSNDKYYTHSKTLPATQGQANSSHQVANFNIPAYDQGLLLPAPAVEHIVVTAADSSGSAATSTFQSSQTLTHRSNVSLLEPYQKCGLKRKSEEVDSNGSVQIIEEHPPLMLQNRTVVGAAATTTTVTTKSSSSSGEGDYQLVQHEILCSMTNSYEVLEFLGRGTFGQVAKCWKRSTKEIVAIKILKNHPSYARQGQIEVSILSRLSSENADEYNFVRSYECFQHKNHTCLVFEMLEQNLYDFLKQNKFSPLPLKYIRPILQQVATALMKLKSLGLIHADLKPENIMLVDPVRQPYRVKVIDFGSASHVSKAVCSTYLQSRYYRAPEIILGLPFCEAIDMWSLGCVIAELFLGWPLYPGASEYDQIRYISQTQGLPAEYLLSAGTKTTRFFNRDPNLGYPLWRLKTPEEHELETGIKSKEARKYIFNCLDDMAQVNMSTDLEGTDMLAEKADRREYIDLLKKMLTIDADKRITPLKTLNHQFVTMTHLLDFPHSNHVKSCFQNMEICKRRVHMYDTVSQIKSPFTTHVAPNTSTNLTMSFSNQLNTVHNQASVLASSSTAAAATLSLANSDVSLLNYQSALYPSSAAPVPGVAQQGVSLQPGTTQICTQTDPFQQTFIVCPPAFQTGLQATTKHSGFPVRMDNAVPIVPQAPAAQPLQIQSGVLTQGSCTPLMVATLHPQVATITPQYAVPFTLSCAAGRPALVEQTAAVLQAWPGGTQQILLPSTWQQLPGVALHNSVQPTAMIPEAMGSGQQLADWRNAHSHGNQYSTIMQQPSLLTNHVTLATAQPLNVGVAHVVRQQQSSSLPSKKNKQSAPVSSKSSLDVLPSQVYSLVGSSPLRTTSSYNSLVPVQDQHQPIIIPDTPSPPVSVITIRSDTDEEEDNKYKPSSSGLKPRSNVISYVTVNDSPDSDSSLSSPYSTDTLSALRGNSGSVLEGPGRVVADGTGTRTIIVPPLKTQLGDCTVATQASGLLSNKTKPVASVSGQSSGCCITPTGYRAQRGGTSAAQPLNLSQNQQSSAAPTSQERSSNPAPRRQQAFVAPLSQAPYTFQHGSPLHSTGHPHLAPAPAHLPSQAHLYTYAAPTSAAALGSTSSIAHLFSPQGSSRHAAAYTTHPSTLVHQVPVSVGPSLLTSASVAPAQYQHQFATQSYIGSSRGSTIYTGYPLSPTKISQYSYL

CNC(=O)c1ccccc1Oc1nc(Nc2cc(OC)c(OC)c(OC)c2)ncc1Br
fold change (FC) [1]: 0.73

CC(C)[C@H](NC(=O)c1cc(-c2cnn3cc(-c4ccc(OCCN5CCCCC5)cc4)cnc23)cs1)C(F)(F)F
fold change (FC) [2]: 0.01 | fold change (FC) [3]: 0 | inhibition [4]: 0% | fold change (FC) [5]: 0

O=C(N[C@@H](C1CC1)C(F)(F)F)c1cc(-c2cnn3cc(-c4ccc(F)cc4)cnc23)cs1
inhibition [6]: 0% | inhibition [7]: 7% | inhibition [8]: 5%
